tested on: PC-12; assay: Cytoprotective activity on rat tunicamycin treated rat pheochromocytoma cell line PC12 from apoptosis induced by Endoplasmic reticulum stress; NA = Not active upto 100 uM; type: functional, cell-based; call rule not given here
Method in brief: (§1)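 PC12 cells exposed to tunicamycin (ER-stress inducer) together with graded compound doses for 37 h; viability read as cellular ATP content. Positive control: zVAD.fmk 100 µM. EC50 taken as concentration giving half-maximal rescue from cell death relative to the Tm-only control.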

SMILES	EC50
O=C(/C=C/c1ccccc1)NC(CO)/N=C(\S)Nc1ccccn1 (stereo unspecified)	Not Active
CCOC(=O)C(/N=C(\S)Nc1ccccn1)NC(=O)/C=C/c1ccccc1 (stereo unspecified)	Not Active
CCCCOc1ccc(/C=C/C(=O)NC(/N=C(\S)Nc2ccccn2)C(Cl)(Cl)Cl)cc1 (stereo unspecified)	Not Active
CC(C)=CC(=O)NC(/N=C(\S)Nc1ccccn1)C(Cl)(Cl)Cl (stereo unspecified)	Not Active
O=C(/C=C/c1ccccc1)NC1CSC(Nc2ccccn2)=N1 (stereo unspecified)	Not Active

The next lines start with the values.

EC50	SMILES
Not Active	O=C(NC(NC(=S)Nc1ccccn1)C(Cl)(Cl)Cl)c1ccccc1 (stereo unspecified)
Not Active	O=C(/C=C/c1ccccc1)NC(NC(=S)Nc1cnc2ccccc2c1)C(Cl)(Cl)Cl (stereo unspecified)

tested on: PC-12; assay: Cytoprotective activity on rat tunicamycin treated rat pheochromocytoma cell line PC12 from apoptosis induced by Endoplasmic reticulum stress; TX=Toxic; type: functional, cell-based; method in brief: as §1

SMILES	EC50
O=C(/C=C/c1ccccc1)NNC(=S)Nc1ccccn1	Toxic
O=C(/C=C/c1ccccc1)NCCNC(=S)Nc1ccccn1	Toxic
O=C(/C=C/c1ccccc1)NC(/N=C(\S)Nc1ccccn1)C(F)(F)F (stereo unspecified)	Toxic

tested on: PC-12; assay: Cytoprotective activity on rat tunicamycin treated rat pheochromocytoma cell line PC12 from apoptosis induced by Endoplasmic reticulum stress; type: functional, cell-based; method in brief: as §1

SMILES	EC50 [µM]
O=C(/C=C/c1ccccc1C(F)(F)F)NC(/N=C(\S)Nc1ccccn1)C(Cl)(Cl)Cl (stereo unspecified)	38
CCCC/N=C(\S)NC(NC(=O)/C=C/c1ccccc1)C(Cl)(Cl)Cl (stereo unspecified)	24
O=C(/C=C/c1ccccc1)NC(NC(=S)NC(=O)c1ccccc1)C(Cl)(Cl)Cl (stereo unspecified)	> 100
O=C(/C=C/c1ccc([N+](=O)[O-])cc1)NC(/N=C(\S)Nc1ccccn1)C(Cl)(Cl)Cl (stereo unspecified)	28
Nc1ccc(/C=C/C(=O)NC(/N=C(\S)Nc2ccccn2)C(Cl)(Cl)Cl)cc1 (stereo unspecified)	56
O=C(/C=C/c1ccc(F)cc1F)NC(/N=C(\S)Nc1ccccn1)C(Cl)(Cl)Cl (stereo unspecified)	72
O=C(/C=C/C1CCCCC1)NC(NC(=S)Nc1ccccn1)C(Cl)(Cl)Cl (stereo unspecified)	29
O=C(/C=C/c1ccccc1)NC(NC(=S)Nc1cccc2cccnc12)C(Cl)(Cl)Cl (stereo unspecified) [SALUBRINAL]	15

Other lines, results leading:

EC50 [µM]	SMILES
33	O=C(CCc1ccccc1)NC(NC(=S)Nc1ccccn1)C(Cl)(Cl)Cl (stereo unspecified)
40	O=C(/C=C/c1ccccc1Cl)NC(NC(=S)Nc1ccccn1)C(Cl)(Cl)Cl (stereo unspecified)
41	O=C(/C=C/c1cccs1)NC(NC(=S)Nc1ccccn1)C(Cl)(Cl)Cl (stereo unspecified)
30	O=C(/C=C/c1cccnc1)NC(NC(=S)Nc1ccccn1)C(Cl)(Cl)Cl (stereo unspecified)
40	O=C(/C=C/c1ccccc1)NC(NC(=S)Nc1ccccn1)C(Cl)(Cl)Cl (stereo unspecified)
75	O=C(/C=C/c1ccccc1)NC(NC(=S)Nc1ccccn1)C(Cl)Cl (stereo unspecified)
50	O=C(/C=C/c1ccc(Br)cc1)NC(NC(=S)Nc1ccccn1)C(Cl)(Cl)Cl (stereo unspecified)
51	O=C(/C=C/c1ccccc1)NC(NC(=S)Nc1ccccn1)C(Br)(Br)Br (stereo unspecified)
